Reference: ChEMBL document CHEMBL1773020, “Discovery of fused bicyclic agonists of the orphan G-protein coupled receptor GPR119 with in vivo activity in rodent models of glucose control” (Bioorg Med Chem Lett, 2011)
Calls of active or inactive are those of the source. The calls are words filed in the database; no cut-off is given here.

How the values were obtained:
Rattus norvegicus [1] = test: Antidiabetic activity in ZDF rat assessed as glycated hemoglobin level at 30 mg/kg, po measured on day 56; format: functional
Summary of the method: (§1)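 Male ZDF rats, 6 weeks old, baseline weight 200–250 g, were split into 3 groups by fed body weight and blood glucose. They received vehicle (100% PEG400) or compound daily for 56 days, n = 5–7 per group. Blood glucose and HbA1c were determined on days 1, 31 and 56, and body weight gain was recorded. Results are mean ± standard error.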

Rattus norvegicus [2] = test: Antidiabetic activity in ZDF rat assessed as glycated hemoglobin level at 30 mg/kg, po measured on day 31
Rattus norvegicus [3] = test: Antidiabetic activity in ZDF rat assessed as blood glucose level at 10 mg/kg, po measured on day 56; format: functional; summary of the method: as §1
Rattus norvegicus [4] = test: Antidiabetic activity in ZDF rat assessed as glycated hemoglobin level at 30 mg/kg, po measured on day 1; format: functional; summary of the method: as §1
Rattus norvegicus [5] = test: Antidiabetic activity in po dosed Sprague-Dawley rat assessed as oral glucose tolerance; format: functional; conditions: read-out: MED
Summary of the method: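 SD rats were fasted 3–16 h, and compound was given po at −30 min after a tail-nick glucose reading. At time 0, glucose 3 g/kg po (6 ml/kg) was given. Glucometer readings were taken at 0, 30, 60 and 120 min. Each rat was used twice, one week apart.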

Rattus norvegicus [6] = test: Antidiabetic activity in ZDF rat assessed as blood glucose level at 30 mg/kg, po measured on day 56; format: functional; summary of the method: as §1
Rattus norvegicus [7] = test: Antidiabetic activity in ZDF rat assessed as glycated hemoglobin level at 10 mg/kg, po measured on day 56; format: functional; summary of the method: as §1
[8] = Plasma protein binding in female cynomolgus monkey; format: ADME, cell-free, Macaca fascicularis; conditions: read-out: PPB
[9] = Tmax in po dosed dog; format: ADME, organism-based, Canis lupus familiaris; conditions: in vivo
[10] = Aqueous solubility of the compound; format: physicochemical; conditions: buffer
Rattus norvegicus [11] = test: Volume of distribution at steady state in po dosed Sprague-Dawley rat; format: ADME, organism-based; conditions: in vivo
[12] = Mutagenic activity in mouse lymphoma; format: toxicity
Rattus norvegicus [13] = test: Antidiabetic activity in ZDF rat assessed as glycated hemoglobin level at 10 mg/kg, po measured on day 31
Rattus norvegicus [14] = test: Antidiabetic activity in hyperglycemic Sprague-Dawley rat model assessed as glucose dependent insulin release at 0.08 mg/kg/min, iv; format: functional, organism-based
Summary of the method: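 Hyperglycemic clamp in male SD rats fasted overnight. After 1 h of baseline glucose and insulin sampling, vehicle or compound was infused into the jugular vein for 2 h. Glucose was clamped at 100 mg/dl for hours 1–2, then raised to 300 mg/dl for hour 3 by a 30% glucose bolus and variable infusion. Plasma insulin was followed.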

[15] = Elimination half life in iv dosed cynomolgus monkey; format: ADME, organism-based, Macaca fascicularis; conditions: in vivo, read-out: beta t1/2 (converted)
[16] = Tmax in po dosed Sprague-Dawley rat; format: ADME, organism-based; conditions: in vivo
[17] = target: Voltage-gated inwardly rectifying potassium channel KCNH2 (Homo sapiens, UniProt Q12809); test: Inhibition of human ERG by patch clamp assay
Chain of Voltage-gated inwardly rectifying potassium channel KCNH2 (Q12809 whole entry): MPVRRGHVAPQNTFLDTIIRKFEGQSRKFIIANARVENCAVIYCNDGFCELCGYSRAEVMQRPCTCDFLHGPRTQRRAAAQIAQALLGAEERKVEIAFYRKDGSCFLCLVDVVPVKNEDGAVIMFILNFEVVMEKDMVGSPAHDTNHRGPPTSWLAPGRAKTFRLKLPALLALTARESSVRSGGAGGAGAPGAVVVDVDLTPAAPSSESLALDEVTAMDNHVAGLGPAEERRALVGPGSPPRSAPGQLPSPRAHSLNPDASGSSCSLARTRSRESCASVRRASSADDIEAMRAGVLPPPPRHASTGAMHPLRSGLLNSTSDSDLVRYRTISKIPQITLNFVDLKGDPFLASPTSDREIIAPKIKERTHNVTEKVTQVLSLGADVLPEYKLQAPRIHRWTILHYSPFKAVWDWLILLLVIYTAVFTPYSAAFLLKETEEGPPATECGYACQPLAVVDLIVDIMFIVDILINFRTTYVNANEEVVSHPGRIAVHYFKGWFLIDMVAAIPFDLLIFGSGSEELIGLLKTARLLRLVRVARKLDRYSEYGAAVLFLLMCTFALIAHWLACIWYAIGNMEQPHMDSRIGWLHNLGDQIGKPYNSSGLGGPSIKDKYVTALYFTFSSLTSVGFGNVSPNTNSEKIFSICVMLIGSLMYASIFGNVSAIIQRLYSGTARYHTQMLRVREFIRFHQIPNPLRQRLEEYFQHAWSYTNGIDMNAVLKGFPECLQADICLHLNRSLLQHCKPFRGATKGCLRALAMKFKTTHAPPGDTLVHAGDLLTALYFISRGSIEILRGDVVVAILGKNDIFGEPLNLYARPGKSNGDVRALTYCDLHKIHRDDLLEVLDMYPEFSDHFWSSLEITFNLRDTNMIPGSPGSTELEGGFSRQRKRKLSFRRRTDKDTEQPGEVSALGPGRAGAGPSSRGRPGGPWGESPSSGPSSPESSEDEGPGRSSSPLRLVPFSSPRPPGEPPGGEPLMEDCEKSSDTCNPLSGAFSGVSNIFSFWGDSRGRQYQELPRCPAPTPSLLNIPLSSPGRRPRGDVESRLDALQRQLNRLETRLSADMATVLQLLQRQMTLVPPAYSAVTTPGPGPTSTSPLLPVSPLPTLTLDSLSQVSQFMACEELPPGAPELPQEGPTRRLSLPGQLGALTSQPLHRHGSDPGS

Caco-2 = test: Apparent permeability across human Caco2 cells; format: ADME, cell-based
[18] = Elimination half life in iv dosed mouse; format: ADME, organism-based; conditions: in vivo, read-out: beta t1/2 (converted)
[19] = target: T1, Glucose-dependent insulinotropic receptor (Rattus norvegicus, UniProt Q7TQN8); test: Agonist activity at rat GPR119 by melanophore assay; format: functional
T1 sequence (Q7TQN8 whole entry): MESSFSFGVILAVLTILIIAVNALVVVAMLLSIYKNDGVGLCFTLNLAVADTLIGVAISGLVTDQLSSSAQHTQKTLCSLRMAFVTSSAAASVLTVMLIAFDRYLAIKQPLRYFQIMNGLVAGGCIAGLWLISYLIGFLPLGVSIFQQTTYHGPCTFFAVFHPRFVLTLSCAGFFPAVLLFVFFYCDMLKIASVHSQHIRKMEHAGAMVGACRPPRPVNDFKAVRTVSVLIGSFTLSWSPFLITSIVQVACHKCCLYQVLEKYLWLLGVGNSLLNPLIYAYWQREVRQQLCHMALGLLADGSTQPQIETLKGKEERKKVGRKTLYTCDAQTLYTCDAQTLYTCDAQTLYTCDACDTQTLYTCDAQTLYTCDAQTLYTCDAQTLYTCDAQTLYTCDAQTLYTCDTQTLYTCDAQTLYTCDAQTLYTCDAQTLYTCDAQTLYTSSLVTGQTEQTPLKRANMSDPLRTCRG
Summary of the method: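 Agonist EC50 measured in melanophores transfected with the human or rat GPR119 receptor sequence. Values are means of multiple determinations (n).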

[20] = Oral bioavailability in cynomolgus monkey; format: ADME, organism-based, Macaca fascicularis; conditions: in vivo
Rattus norvegicus [21] = test: Antidiabetic activity in ZDF rat assessed as body weight gain at 30 mg/kg, po measured on day 56; format: functional; summary of the method: as §1
[22] = Plasma protein binding in human; format: ADME, cell-free; conditions: read-out: PPB
[23] = Plasma protein binding in female rat; format: ADME, cell-free; conditions: read-out: PPB (converted)
[24] = Elimination half life in iv dosed Sprague-Dawley rat; format: ADME, organism-based; conditions: in vivo, read-out: beta t1/2 (converted)
[25] = Elimination half life in iv dosed dog; format: ADME, organism-based, Canis lupus familiaris; conditions: in vivo, read-out: beta t1/2 (converted)
[26] = Plasma protein binding in male rat; format: ADME, cell-free; conditions: read-out: PPB (converted)
[27] = Oral bioavailability in dog; format: ADME, organism-based, Canis lupus familiaris; conditions: in vivo
Rattus norvegicus [28] = test: Antidiabetic activity in ZDF rat assessed as body weight gain at 10 mg/kg, po measured on day 56; format: functional; summary of the method: as §1
[29] = Tmax in po dosed mouse; format: ADME, organism-based; conditions: in vivo
[30] = Plasma protein binding in male cynomolgus monkey; format: ADME, cell-free, Macaca fascicularis; conditions: read-out: PPB
[31] = Oral bioavailability in Sprague-Dawley rat; format: ADME, organism-based; conditions: in vivo
Salmonella typhimurium = test: Mutagenic activity in Salmonella Typhimurium; format: toxicity, organism-based; conditions: salmonella enterica subsp. enterica serovar typhimurium
[32] = Tmax in po dosed cynomolgus monkey; format: ADME, organism-based, Macaca fascicularis; conditions: in vivo
[33] = Mutagenic activity in mouse micronuclei; format: toxicity
[34] = Oral bioavailability in mouse; format: ADME, organism-based; conditions: in vivo
Cynomolgus monkey = test: Volume of distribution at steady state in po dosed cynomolgus monkey; format: ADME, organism-based, Macaca fascicularis; conditions: in vivo
Mus musculus = test: Antidiabetic activity in po dosed C57/BL6 mouse assessed as oral glucose tolerance; format: functional; conditions: read-out: MED
Summary of the method: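 C57/BL6 mice were handled twice and fasted 3–16 h. Compound was given 0–30 min before the first sample. At time 0 a glucose bolus ([…] as printed, po) was given. Tail-nick glucose was read by glucometer at 0, 20, 40, 60 and 120 min.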

Rattus norvegicus [35] = test: Antidiabetic activity in ZDF rat assessed as glycated hemoglobin level at 10 mg/kg, po measured on day 1; format: functional; summary of the method: as §1
Cytochrome P450 2C9 = Cytochrome P450 2C9 (Homo sapiens, UniProt P11712); test: Inhibition of CYP2C9; format: ADME
Chain of Cytochrome P450 2C9 (P11712 whole entry): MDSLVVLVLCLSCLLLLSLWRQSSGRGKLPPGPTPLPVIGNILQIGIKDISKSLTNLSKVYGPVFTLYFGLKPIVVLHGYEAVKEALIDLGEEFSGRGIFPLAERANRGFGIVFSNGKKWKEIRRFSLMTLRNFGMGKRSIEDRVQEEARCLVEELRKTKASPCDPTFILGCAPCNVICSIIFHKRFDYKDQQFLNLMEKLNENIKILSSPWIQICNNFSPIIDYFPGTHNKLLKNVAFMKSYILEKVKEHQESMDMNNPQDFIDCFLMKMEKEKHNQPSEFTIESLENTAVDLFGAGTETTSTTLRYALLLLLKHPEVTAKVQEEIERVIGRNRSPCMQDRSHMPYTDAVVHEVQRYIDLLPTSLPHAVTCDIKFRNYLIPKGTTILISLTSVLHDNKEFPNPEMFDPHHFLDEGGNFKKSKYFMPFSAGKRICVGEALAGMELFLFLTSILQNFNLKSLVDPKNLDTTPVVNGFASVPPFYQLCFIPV
Summary of the method: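 Inhibition constant (Ki) determined in human hepatic microsomes.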

- fraction unbound [8]: ≤ 0.01
- Tmax [9]: 360 min
- solubility [10]: soluble
- Vdss (Rattus norvegicus [11]): 2.6 L/kg
- half-life [15]: 48 min
- Tmax [16]: ≤ 120 min
- permeability (Caco-2): permeable
- half-life [18]: 48 min
- EC50 [19]: 33 nM
- bioavailability [20]: 44%
- fraction unbound [22]: ≤ 0.01
- fraction unbound [23]: 0.034
- half-life [24]: 48 min
- half-life [25]: 48 min
- fraction unbound [26]: 0.07
- bioavailability [27]: 22%
- Tmax [29]: ≤ 120 min
- fraction unbound [30]: ≤ 0.01
- bioavailability [31]: 44%
- Tmax [32]: ≤ 120 min
- bioavailability [34]: 44%
- Vdss (Cynomolgus monkey): 0.1 L/kg
- Ki (Cytochrome P450 2C9): 100 nM
Compound: CC(C)OC(=O)N1CCC(Oc2ncnc3c2cnn3-c2ccc(S(C)(=O)=O)cc2F)CC1
- Activity (Rattus norvegicus [1]): 4.7%
- Activity (Rattus norvegicus [2]): 5.2%
- Activity (Rattus norvegicus [3]): 359.3 mg/dL
- Activity (Rattus norvegicus [4]): 3.4%
- minimal effective dose (Rattus norvegicus [5]): 10 mg/kg
- Activity (Rattus norvegicus [6]): 105.2 mg/dL
- Activity (Rattus norvegicus [7]): 8.2%
- Activity [12]: Non-toxic
- Activity (Rattus norvegicus [13]): 7.3%
- Activity (Rattus norvegicus [14]): Active
- IC50 [17]: 3000 nM
- Activity (Rattus norvegicus [21]): 204.2 g
- Activity (Rattus norvegicus [28]): 224.9 g
- Activity (Salmonella typhimurium): Non-toxic
- Activity [33]: Non-toxic
- minimal effective dose (Mus musculus): 3 mg/kg
- Activity (Rattus norvegicus [35]): 3.5%
